Test results taken from PubChem BioAssay.
Calls of active or inactive are those of the source.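 How the source made its calls, unless noted: active means GFP response above 150% of the DMSO level; inconclusive means fewer than 70 events counted for a yeast strain; inactive means the rest.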

Legend:
[1] = RPL19A-GFP modulators, yeast TOR pathway, confirmation, cell-based, S. cerevisiae, flow cytometry, cherry picks, mother/daughter gates (AID 2270;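 active means GFP response below 50% of the DMSO control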); settings: S. cerevisiae RPL19A-GFP strain, 3 h, at 10 µM, stronger effect = lower value, 100 = same GFP as DMSO wells
[2] = LAP4-GFP expression modulators in yeast, confirmation, cell-based, cherry picks, flow cytometry, mother/daughter gates (AID 2271;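 active means GFP response above 150% of the DMSO control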;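 further: ratio of sample to DMSO plate mean so 100% equals DMSO level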); settings: S. cerevisiae LAP4-GFP strain, 3 h, at 10 µM, stronger effect = higher value, 100 means same as DMSO control
Procedure, shortened: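 System – GFP-fusion yeast strain · Amount – 0.2 OD600 cells · Buffer or medium – SC growth medium · Dosing – single test-compound dose, 10 µM final · Schedule – 3 h treatment at 30 °C with rotation · Detection – GFP by flow cytometry · Read-out – per-gate (all, mother, daughter) GFP response vs DMSO · Benchmarks – positive rapamycin (400 ng/mL), negative DMSO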

[3] = modulators of MEP2-GFP levels in yeast, confirmation, S. cerevisiae, flow cytometry GFP, cherry picks (AID 2272;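 active means GFP response above 150% of the DMSO control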;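 further: ratio of well signal to plate DMSO mean so 100% equals DMSO level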); settings: S. cerevisiae MEP2-GFP strain, 3 h, at 10 µM, stronger effect = higher value
[4] = AGP1-GFP expression modulators, hit retest, confirmation, cell-based, flow cytometry, S. cerevisiae, cherry picks (AID 2273);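 further: median GFP channel fluorescence over the whole cell population gate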; settings: S. cerevisiae AGP1-GFP strain, 3 h, at 10 µM
[5] = modulators of CIT2-GFP expression in yeast, confirmation, S. cerevisiae, GFP fusion, cherry picks, mother/daughter gates (AID 2274); settings: S. cerevisiae CIT2-GFP strain, flow cytometry, 3 h, at 10 µM, stronger effect = higher value
[6] = measured here: daughter cell gate
[7] = measured here: mother cell gate
[8] = measured here: daughter cell gate response
[9] = measured here: mother cell gate response

SMILES	GFP response vs DMSO [1]	GFP response vs DMSO [1, 6] [%]	GFP response vs DMSO [1, 7] [%]	GFP response relative to DMSO [2]	GFP response relative to DMSO [2, 8] [%]	GFP response relative to DMSO [2, 9] [%]	GFP response vs DMSO [3]	GFP response, % of DMSO [4]	GFP response, % of DMSO [5]	GFP response, % of DMSO [5, 6] [%]	GFP response, % of DMSO [5, 7] [%]
Cc1ccc(C)c(Cn2ncc3ccccc32)c1	95.8% (inactive)	98.1	95.4	100% (inactive)	97.5	104	106% (inactive)	90.7% (inactive)	94.4% (inactive)	95.8	92.6
Cc1nn(Cc2ccc([N+](=O)[O-])cc2)c(=O)n1-c1cccc(Cl)c1	96% (inactive)	96.6	96.6	96.7% (inactive)	97.6	96.1	98.3% (inactive)	95.4% (inactive)	99.7% (inactive)	101	99.7
Cc1nc(Sc2ccc(Br)cc2)c(C#N)c(C)c1[N+](=O)[O-]	106% (inactive)	105	104	98.2% (inactive)	97.5	98.4	101% (inactive)	96.1% (inactive)	98.8% (inactive)	97.4	76
C/C(=N\NC(=O)c1ccc(Br)cc1)c1ccccc1	98% (inactive)	97.9	98	97.9% (inactive)	99.2	98.3	102% (inactive)	94.3% (inactive)	99.7% (inactive)	99.1	98.5
CCN(CC)C(=O)Cn1c(C)c(/C=C/c2cc[n+](C)cc2)c2ccccc21	107% (inactive)	106	106	108% (inactive)	110	107	126% (inactive)	98.6% (inactive)	109% (inactive)	110	105
COc1ccc(NC(=O)C2C3C=CC(C3)C2C(=O)NCc2ccco2)c(OC)c1 (stereo not drawn)	97.6% (inactive)	94.4	93.3	100% (inactive)	96	94.4	101% (inactive)	103% (inactive)	98.6% (inactive)	95.8	96
O=C(CSc1cccc[n+]1[O-])c1cc2ccccc2o1	104% (inactive)	107	103	138% (inactive)	126	137	109% (inactive)	97.2% (inactive)	107% (inactive)	111	104
Cn1c(=O)c(C(=O)NC2CCCCCCC2)c(O)c2ccccc21	101% (inactive)	102	103	93.8% (inactive)	94.1	96.2	95.7% (inactive)	98.9% (inactive)	107% (inactive)	105	111
COc1cc(NC(=O)c2ccccc2)ccc1NC(=O)c1cc2ccccc2o1	98.7% (inactive)	98.7	97.8	94.1% (inactive)	97.5	92.3	103% (inactive)	101% (inactive)	100% (inactive)	95.8	100
CCCOc1ccc(C(=O)NNC(=S)NC(=O)c2ccco2)cc1	124% (inactive)	111	110	175% (active)	148	167	137% (inactive)	131% (inactive)	134% (inactive)	132	121
Cc1cc(NCCN2CCOCC2)n2nc(C)c(-c3ccc(Cl)cc3)c2n1	97.1% (inactive)	97	95.8	106% (inactive)	101	109	108% (inactive)	98.4% (inactive)	100% (inactive)	99.3	99.3
O=C(COC(=O)C1CCN(c2ccc(C(F)(F)F)cn2)CC1)Nc1cccc(F)c1	95% (inactive)	94.6	96.1	102% (inactive)	102	100	96.2% (inactive)	97.2% (inactive)	104% (inactive)	108	102
COc1ccc(C(=O)NC(=S)Nc2ccc(CN3CCOCC3)cc2)cc1	101% (inactive)	98.8	99.9	99.5% (inactive)	99.1	99.4	99% (inactive)	101% (inactive)	98.8% (inactive)	99.2	98.1
Cn1ncc(N2CCN(S(=O)(=O)c3ccc(Br)cc3)CC2)c(Cl)c1=O	98.2% (inactive)	97.9	98.7	96.7% (inactive)	96	95.1	107% (inactive)	99.3% (inactive)	98.3% (inactive)	101	97.3
COc1ccc(N2CCN(C(=O)CCc3nnc4ccc(N5CCCC5)nn34)CC2)cc1	101% (inactive)	99.2	101	96.2% (inactive)	98.7	97.2	100% (inactive)	97.8% (inactive)	104% (inactive)	101	104
COc1ccc(C2c3c(oc4ccccc4c3=O)C(=O)N2CCN2CCOCC2)cc1OC (stereo not drawn)	103% (inactive)	95.3	101	119% (inactive)	116	114	172% (inactive)	105% (inactive)	129% (inactive)	116	113
Cc1ccc(-c2nnc(NC(=O)c3ccc([N+](=O)[O-])o3)o2)c(C)c1	101% (inactive)	99.3	99.8	161% (active)	133	160	108% (inactive)	92.3% (inactive)	95.8% (inactive)	99.3	91.5

SMILES	GFP response vs DMSO [1]	GFP response vs DMSO [1, 6] [%]	GFP response vs DMSO [1, 7] [%]	GFP response relative to DMSO [2]	GFP response relative to DMSO [2, 8] [%]	GFP response relative to DMSO [2, 9] [%]	GFP response vs DMSO [3]	GFP response, % of DMSO [4]	GFP response, % of DMSO [5]	GFP response, % of DMSO [5, 6] [%]	GFP response, % of DMSO [5, 7] [%]
CCN(CC)C(=O)c1ccc2c3c(cccc13)C(=O)N(CCc1ccc(OC)c(OC)c1)C2=O	98.8% (inactive)	99.3	98.8	108% (inactive)	97.9	109	99.5% (inactive)	95.2% (inactive)	96.4% (inactive)	98.3	94.5
O=C(CC1SC(=Nc2ccccc2F)N(CCN2CCOCC2)C1=O)Nc1ccc(F)cc1F (stereo not drawn)	96.8% (inactive)	97.4	96.6	95.4% (inactive)	96	94	102% (inactive)	97.8% (inactive)	98.3% (inactive)	99.1	98.5
Cc1nnc(OCc2nc3ccccc3n2C)c2ccccc12	101% (inactive)	102	101	98.8% (inactive)	93.6	100	99.5% (inactive)	94.3% (inactive)	96.4% (inactive)	96.4	95.6
Cc1cc(O)c(C(=O)/C=C/c2ccc(C(C)C)cc2)c(=O)o1	95.4% (inactive)	93.9	96.6	104% (inactive)	104	106	96.2% (inactive)	100% (inactive)	98.3% (inactive)	99.1	97.3
COc1ccccc1N1CCN(C(=O)c2ccccc2Oc2ccccc2)CC1	96.7% (inactive)	97	95.2	91.8% (inactive)	92.9	87.3	101% (inactive)	98.6% (inactive)	98.6% (inactive)	97.6	93.8
CCOC(=O)Cn1cc(/C=C/[N+](=O)[O-])c2ccccc21	95.8% (inactive)	92.7	93.5	160% (active)	153	157	99.3% (inactive)	95% (inactive)	88.9% (inactive)	92.3	83.7
Cc1ccc(C(=O)O/N=C(\N)Cc2cccs2)c(Cl)c1	104% (inactive)	102	99.3	125% (inactive)	114	123	105% (inactive)	70.7% (inactive)	129% (inactive)	117	129
CSC1=NC(=O)/C(=C/c2ccc(SC)cc2)S1	95.1% (inactive)	78	92.5	138% (inactive)	115	134	110% (inactive)	107% (inactive)	75% (inactive)	78.1	70.3
CC1=C(C)/C(=N\OS(=O)(=O)c2ccccc2)C=CC1=O	99.1% (inactive)	98.8	91.2	250% (active)	196	236	112% (inactive)	93.4% (inactive)	105% (inactive)	111	95.6
CCOc1ccc(N2C(=O)CC(Sc3ncccn3)C2=O)cc1 (stereo not drawn)	98.2% (inactive)	98.4	99.2	97.9% (inactive)	97.6	98.3	100% (inactive)	101% (inactive)	104% (inactive)	105	104
O=c1oc(/C=C/c2ccc([N+](=O)[O-])s2)nc2ccccc12	112% (inactive)	113	108	184% (active)	180	189	267% (active)	107% (inactive)	183% (active)	180	181
O=C(O/N=C(\c1ccccc1)c1ccncc1)c1ccccc1Cl	77% (inactive)	74.3	79.7	119% (inactive)	118	123	91% (inactive)	91.8% (inactive)	68.1% (inactive)	69.2	69.2
COC(=O)c1sc(-c2ccc(C(C)(C)C)cc2)cc1NC(=O)CCC(=O)O	98.6% (inactive)	97.3	98.9	98.7% (inactive)	95.6	100	100% (inactive)	95.4% (inactive)	97.8% (inactive)	96.5	98.7
Cc1cc(C)c(C)c(S(=O)(=O)ON2C(=O)c3ccccc3C2=O)c1C	103% (inactive)	97.5	94.1	206% (active)	170	204	114% (inactive)	97.3% (inactive)	105% (inactive)	113	91
COC(=O)/C(=C/c1c[nH]c2ccccc12)[N+](=O)[O-]	99.6% (inactive)	95.1	95.1	162% (active)	149	164	111% (inactive)	86.9% (inactive)	89.8% (inactive)	89.9	80.7
O=[N+]([O-])/C=C/c1cn(Cc2ccc(F)cc2)c2ccccc12	103% (inactive)	104	102	113% (inactive)	110	115	105% (inactive)	94.5% (inactive)	104% (inactive)	105	101
